Data on 18 compounds can be found in PubChem BioAssay.

The structures appear in SMILES notation. Unmarked numbers belong to inactive results. Results filed as inconclusive are left out. Active and inactive are the calls of the source.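 The calls were made as follows, unless noted: active = viability increase at or above a cutoff of the median across tested compounds plus 3 SD (cut at about 8.5% in these data, passing the limit was not always enough); inconclusive = some gains above the cutoff, reason not given; inactive = the rest.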

A short description of experiment [1]: OD615 S. cerevisiae growth inhibition, permissive medium, pilot counter-assay, permissive growth control for S. cerevisiae lifespan shortening project (AID 705;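 active = growth inhibition above 25% in both replicates, a cutoff set 3 SD above the mean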). As to conditions: OD615, 24 h, at 10 µM, stronger effect = higher value. The procedure, abridged:
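System: Engineered DeaD yeast | Buffer or medium: SC raffinose/galactose permissive medium | Doses: 10 µM single dose, 0.25% DMSO | Times: 24 h exposure, 30 °C | Measured by: OD615 turbidity read | Read-out: Yeast growth inhibition indicated by reduced 24 h OD615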

Experiment [2] is described as follows: Restrictive medium S. cerevisiae growth inhibition, OD615, pilot screen of yeast lifespan reduction project, restrictive growth control (AID 706;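 active = growth inhibition above a set limit, 3 SD over mean compound inhibition, in both replicates, cut at about 43% in these data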;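 also: modified DeaD lifespan yeast strain shifted to restrictive glucose medium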). As to conditions: OD615, 48 h, at 10 µM, stronger effect = higher value. In a few lines: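 Assay system: engineered S. cerevisiae DeaD strain; Buffer or medium: CSMM-D glucose medium; Dosing: 10 µM compound, 0.25% DMSO; Times: cell pre-growth 4 h, compound exposure 48 h, 30 °C; Detection: absorbance (optical density) measured at 615 nm.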

Experiment [3] is described as follows: viability gain of MRP-1-high H69AR cells under doxorubicin, pilot screen, MRP-1 activator project, CellTiter-Glo, duplicate (AID 807).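 Also: compound pretreatment 18-22 h then 72 h combined with doxorubicin; 0% = doxorubicin alone and 100% = vehicle without doxorubicin.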 As to conditions: H69AR viability with doxorubicin, CellTiter-Glo luminescence; at 10 µM; stronger effect = higher value.
A short description of experiment [4]: growth suppression of beta-catenin knockout HCT116, pilot screen, human colon tumor cells (AID 823;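 active = cell viability at or below a set limit in both duplicate runs, the limit being the all-compound median minus 4 SD, cut at about 23% in these data, passing the limit was not always enough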;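 also: 0% = wells killed by 20 µM Hyamine and 100% = untreated DMSO cell wells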). The following applies: CellTiter-Glo, 60 h, at 10 µM, stronger effect = lower value.
Experiment [5] can be described thus: growth suppression of PTEN-deleted HCT116, pilot screen, cell-based, HCT116 clonal line, CellTiter-Glo (AID 824;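 active = viability at or below 27.92% in each of two runs, the all-compound median minus 4 SD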;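 also: 0% = 20 µM Hyamine control and 100% = vehicle cell control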). The following applies: 60 h, at 10 µM, stronger effect = lower value.
Experiment [6] is described as follows: inhibitors of the yeast RAM network, pilot screen, dse1pr::URA3 reporter, 5-FOA selection (AID 869;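 active = inhibition over a set limit, the all-compound mean plus 3 SD, in both replicate runs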;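 also: 0% = DMSO wells with no growth and 100% = 10 µM 1-NA-PP1 with full growth; RAM network block rescues cells from 5-FOA so hits raise OD615 growth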). As to conditions: S. cerevisiae dse1pr::URA3 5-FOA growth, OD615, 2 d; at 10 µM; stronger effect = higher value; strain carries analog-sensitive mutant Cbk1 kinase.
Experiment [7] in a line: RAM signaling pathway blockade in yeast – S. cerevisiae, Pdr1DBD-CYC8 efflux-inhibited sensitized strain, primary screen (AID 1298;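 active = RAM network inhibition above 8.4% in each of two replicates, 3 SD over the compound average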;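 also: 0% = DMSO untreated cells without growth and 100% = 10 µM 1-NA-PP1 full growth; higher means more yeast growth rescued from 5-FOA killing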). As to conditions: S. cerevisiae cbk1-as DSE1-URA3 strain, 5-FOA growth OD615, 2 d; at 50 µM; stronger effect = higher value.

In the case of `O=C(CSc1nc2ccccc2[nH]1)Nc1ccc(F)cc1`, the growth inhibition is 3.95% in experiment [1] and 11.3% in experiment [2]. The viability increase in experiment [3] was 0.83%. The viability in experiment [4] is 97.7%; in experiment [5] it was 90.2%. In addition, in experiment [6], the inhibition is 0.255%. Moreover, the RAM network inhibition in experiment [7] was 5.07%.

As to `Cc1cccc(-n2c(Cc3cc(=O)[nH]c(=O)[nH]3)nnc2SCC(=O)NCC2CCCO2)c1` (stereo unspecified), the growth inhibition was -2.17% in experiment [1] and -13.5% in experiment [2]. The viability increase in experiment [3] is -2.52%. The viability was 93.5% in experiment [4] and 92.3% in experiment [5]. Moreover, in experiment [6], the inhibition was 0.535%. For the same compound, the RAM network inhibition in experiment [7] was -1.56%.

Consider `C=CCn1c(C)nc2c(c1=O)c1nc3ccccc3nc1n2-c1ccc(C)cc1`, for which the growth inhibition in experiment [1] was -4.19%; in experiment [2] it was -2.97%. Also, the viability increase in experiment [3] is -1.62%. For the same compound, the viability was 92.3% in experiment [4] and 82.2% in experiment [5]. The inhibition in experiment [6] is 1.32%. Moreover, the RAM network inhibition in experiment [7] is 4.86%.

As to `O=C(c1ccc(CS(=O)(=O)c2ccc(Br)cc2)o1)N1CCOCC1`, the results for the growth inhibition in experiment [1] and in experiment [2] were -10.2% and -12.6%, respectively. Also, the viability increase in experiment [3] is -0.67%. The viability in experiment [4] was 104%; in experiment [5], 97.3%. Also, the inhibition in experiment [6] was 2.23%. In addition, in experiment [7], the RAM network inhibition was 0.1%.

`CC(C)(C)N1C(=O)c2ccc(C(=O)Nc3nccs3)cc2C1=O`: the growth inhibition in experiment [1] was -7.12%; in experiment [2] it was -7.02%. For the same compound, the viability increase in experiment [3] is -0.27%. The results for the viability in experiment [4] and in experiment [5] were 106% and 103%, respectively. For the same compound, in experiment [6], the inhibition was 0.64%. Also, the RAM network inhibition in experiment [7] is 0.63%.

In the case of `COc1ccc(Nc2cc(C)nc3nc(C)nn23)cc1Cl`, the growth inhibition in experiment [1] was 0.45%; in experiment [2], 13.4%. For the same compound, the viability increase in experiment [3] is -3.91%. The viability in experiment [4] was 101%; in experiment [5], 93.5%. In experiment [6], the inhibition is -0.465%. For the same compound, the RAM network inhibition in experiment [7] is -0.01%.

With `CC(c1ccccc1)N1CC(C(=O)N2CCN(c3ccccc3)CC2)CC1=O` (stereo unspecified), the growth inhibition is 0.43% in experiment [1] and 1.48% in experiment [2]. Also, in experiment [3], the viability increase was -1.1%. For the same compound, the viability in experiment [4] is 104%; in experiment [5], 101%. In addition, the inhibition in experiment [6] is 0.54%. For the same compound, in experiment [7], the RAM network inhibition was 4.4%.

Regarding `CCN(CC)P1(=O)OC(c2cc(OC)c(OC)c(OC)c2)=Nc2c1c(C)nn2-c1ccccc1` (stereo unspecified), the results for the growth inhibition in experiment [1] and in experiment [2] were -7.12% and -13.3%, respectively. Besides, the viability increase in experiment [3] is -2.38%. The viability in experiment [4] was 95.8%; in experiment [5], 92.8%. Further, the inhibition in experiment [6] was 1.87%. In addition, the RAM network inhibition in experiment [7] is 2.4%.

As to `CCCCCOC(=O)c1[nH]c2c(c1C)C(=O)CC(c1ccco1)C2` (stereo unspecified), the values for the growth inhibition in experiment [1] and in experiment [2] were -15% and -3.28%, respectively. Besides, the viability increase in experiment [3] is -5.25%. In addition, the viability in experiment [4] was 14.5% (active); in experiment [5], 16.3% (active). In addition, the inhibition in experiment [6] was 0.18%. In addition, in experiment [7], the RAM network inhibition is -0.31%.

With `CC(=O)Nc1ccc(-n2c(C)c(C(C)=O)c(C(C)=O)c2C)cc1`, the growth inhibition in experiment [1] was -2.51%; in experiment [2] it was -2.06%. The viability increase in experiment [3] is -2.3%. Further, the values for the viability in experiment [4] and in experiment [5] were 102% and 101%, respectively. In experiment [6], the inhibition is 0.515%. The RAM network inhibition in experiment [7] is 4.97%.

As to `O=C(Cn1cc2c(n1)CCCCC2)NCc1cccs1`, the growth inhibition is 0.86% in experiment [1] and 0.58% in experiment [2]. For the same compound, the viability increase in experiment [3] is -1.84%. For the same compound, the figures for the viability in experiment [4] and in experiment [5] were 100% and 87.7%, respectively. The inhibition in experiment [6] was 0.935%. For the same compound, the RAM network inhibition in experiment [7] was 1.69%.

Take `COC(=O)C(Cc1ccccc1)NC(=O)CSc1nc(C)cc(=O)[nH]1` (stereo unspecified): the figures for the growth inhibition in experiment [1] and in experiment [2] were -8.37% and -4.86%, respectively. Besides, the viability increase in experiment [3] was -2.4%. Besides, the viability is 101% in experiment [4] and 91.7% in experiment [5]. For the same compound, in experiment [6], the inhibition was 1.4%. Besides, in experiment [7], the RAM network inhibition was -0.21%.

On to `O=C1c2ccccc2C(Nc2ccc3c(c2)OCO3)N1Cc1ccco1` (stereo unspecified), for which the growth inhibition in experiment [1] is 5.28%; in experiment [2], -10.7%. Also, the viability increase in experiment [3] was -4.48%. In addition, the results for the viability in experiment [4] and in experiment [5] were 78% and 73.3%, respectively. The inhibition in experiment [6] was 1.98%. The RAM network inhibition in experiment [7] was 2.26%.

Take `Cc1nc(S(=O)(=O)c2ccc(Cl)cc2)c(NCc2ccccc2)o1`: the growth inhibition in experiment [1] was -6.92%; in experiment [2] it was -2.45%. Further, the viability increase in experiment [3] is -0.96%. Moreover, the viability in experiment [4] was 94.5%; in experiment [5] it was 95.5%. Also, in experiment [6], the inhibition is 2.39%. Besides, the RAM network inhibition in experiment [7] is 4.59%.

With `O=C(NCc1ccccc1)c1ccc(CN2CCOCC2)cc1`, the growth inhibition was 7.58% in experiment [1] and 2.15% in experiment [2]. The viability increase in experiment [3] was -0.24%. The figures for the viability in experiment [4] and in experiment [5] were 100% and 104%, respectively. Further, in experiment [6], the inhibition is 0.89%. For the same compound, the RAM network inhibition in experiment [7] is 9.41%.

Regarding `COc1ccccc1Nc1nc2ccccc2n1C`, the growth inhibition in experiment [1] was -11.6%; in experiment [2], -24.9%. For the same compound, the viability increase in experiment [3] is 0.31%. Moreover, the values for the viability in experiment [4] and in experiment [5] were 94.7% and 94.6%, respectively. The inhibition in experiment [6] was 1.44%. In addition, the RAM network inhibition in experiment [7] was 4.17%.

Take `CCOC(=O)c1c(NC(=O)C2CCCN2S(=O)(=O)c2cccc3nsnc23)sc(C)c1C` (stereo unspecified): the values for the growth inhibition in experiment [1] and in experiment [2] were -7.06% and -0.39%, respectively. Further, the viability increase in experiment [3] was 0.59%. Further, the viability in experiment [4] was 74%; in experiment [5], 72.5%. The inhibition in experiment [6] is 0.565%. For the same compound, the RAM network inhibition in experiment [7] is 7.77%.

Turning to `COc1ccc(S(=O)(=O)N2CCN(c3cccc(C)c3C)CC2)cc1`, the growth inhibition in experiment [1] is -16.7%; in experiment [2], -13.3%. The viability increase in experiment [3] is 1.83%. Further, the viability in experiment [4] is 97.9%; in experiment [5], 90.5%. Further, in experiment [6], the inhibition was 1.02%. Moreover, the RAM network inhibition in experiment [7] was 2.58%.
